In ChEMBL document CHEMBL1141540, “Design, synthesis, and evaluation of 1-(N-benzylamino)-2-phenyl-3-(1H-1,2,4-triazol-1-yl)propan-2-ols as antifungal agents” (2008):
In brackets after ≈: the same amount, converted by molar mass.

Columns and labels:
Candida albicans = assay: Antifungal activity against Candida albicans CA98001; assay type: functional
How it was run: (§1)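 Growth-inhibition screen against the named strain, following a previously published protocol. The read-out is MIC80, reported in ng mL⁻¹. Fluconazole and itraconazole served as positive controls.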

Aspergillus fumigatus = assay: Antifungal activity against Aspergillus fumigatus AF98003; assay type: functional; how it was run: as §1

| Structure (SMILES) | MIC80 (Candida albicans) | MIC80 (Aspergillus fumigatus) |
| --- | --- | --- |
| N#Cc1ccc(CNCC(O)(Cn2cncn2)c2ccc(Cl)cc2Cl)cc1 (stereo not drawn) | 0.0028 µg/mL (≈ 0.00696 µM) | 4.02 µg/mL (≈ 9.99 µM) |
| OC(CNCc1ccc(C(F)(F)F)cc1)(Cn1cncn1)c1ccc(Cl)cc1Cl (stereo not drawn) | 0.024 µg/mL (≈ 0.0539 µM) | 24 µg/mL (≈ 54 µM) |
| CN(Cc1ccc([N+](=O)[O-])cc1)CC(O)(Cn1cncn1)c1ccc(Cl)cc1Cl (stereo not drawn) | 0.0006 µg/mL (≈ 0.00138 µM) | 1.96 µg/mL (≈ 4.49 µM) |
| CN(Cc1ccc(C#N)cc1)CC(O)(Cn1cncn1)c1ccc(Cl)cc1Cl (stereo not drawn) | 0.00037 µg/mL (≈ 0.000889 µM) | 2.41 µg/mL (≈ 5.79 µM) |
| CN(Cc1ccc(C(F)(F)F)cc1)CC(O)(Cn1cncn1)c1ccc(Cl)cc1Cl (stereo not drawn) | 0.03 µg/mL (≈ 0.0653 µM) | 21.1 µg/mL (≈ 46 µM) |
| O=[N+]([O-])c1ccc(CNCC(O)(Cn2cncn2)c2ccc(Cl)cc2Cl)cc1 (stereo not drawn) | 0.006 µg/mL (≈ 0.0142 µM) | 27 µg/mL (≈ 64 µM) |
| Nc1ccc(CNCC(O)(Cn2cncn2)c2ccc(Cl)cc2Cl)cc1 (stereo not drawn) | 18.8 µg/mL (≈ 48 µM) | 3.06 µg/mL (≈ 7.8 µM) |
| CN(Cc1ccc(N)cc1)CC(O)(Cn1cncn1)c1ccc(Cl)cc1Cl (stereo not drawn) | 0.029 µg/mL (≈ 0.0714 µM) | 2.32 µg/mL (≈ 5.71 µM) |
| OC(Cn1cncn1)(Cn1cncn1)c1ccc(F)cc1F [FLUCONAZOLE] | 0.19 µg/mL (≈ 0.62 µM) |  |
| CCC(C)n1ncn(-c2ccc(N3CCN(c4ccc(OC[C@H]5CO[C@](Cn6cncn6)(c6ccc(Cl)cc6Cl)O5)cc4)CC3)cc2)c1=O (stereo partly drawn) [ITRACONAZOLE] |  | 0.42 µg/mL (≈ 0.595 µM) |
